# Compound activity from PubChem.
# In the library only some 9.6% were active in any assay of this set; here they are far more common.
# bCat nuc transl – modulators of beta-catenin nuclear translocation, primary screen, imaging, HeLa cells, immunofluorescence, high-content. nuclear translocation activity, % at 5 µM. 190,000 tested, 0.3% active;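 active means nuclear translocation activity above 50% at 5 µM, with a well cell count of 50 or more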;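 further: per-cell ratio of nuclear to cytoplasmic median beta-catenin stain intensity; plate controls were DMSO negative control for no effect and GSK-3 inhibitor IX positive control for full effect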
#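 Read-out: Nuclear/cytoplasmic beta-catenin signal ratio, % activation | Assay system: Human HeLa cell line | Times: 24 h compound exposure at 37°C, 5% CO2 | Signal: Fluorescence imaging of beta-catenin antibody stain plus DAPI | Dosing: 5 µM primary, 0.02–20 µM confirmation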
# APP transl inh – inhibitors of APP translation via 5'UTR reporter, primary screen, APP 5'UTR luciferase, SH-SY5Y cells; SH-SY5Y APP 5'UTR-luciferase reporter, luminescence; AID 1285, 2008; inhibition, % at 2 µM; 190,000 tested, 0.82% active;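 active means inhibition above a set limit, derived from the sample mean plus 3 SD, cut at about 45% in these data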
# Ba/F3 V617F tox – reduced viability of JAK2V617F-dependent Ba/F3 cells, primary screen, JAK2V617F inhibitor project, cell-based, Ba/F3 EpoR-JAK2V617F, luminescence | 220,000 tested, 1.1% active | ATP luminescence | inhibition, % at 5.6 µM;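 active means inhibition above the campaign mean plus 3 SD over all tested compounds, cut at about 24% in these data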;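 further: cytokine-independent growth of Ba/F3 cells driven by EpoR plus mutant JAK2; 0% = DMSO-treated cells and 100% = JAK inhibitor I control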
# L major viab – Leishmania major promastigote growth inhibition, primary screen; inhibition, % at 10 µM; 200,000 tested, 9% active; Leishmania major promastigotes, resazurin fluorescence viability; in the data active means inhibition above about 50%;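 further: promastigotes grown with compound for 44 hours at 28 °C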
# BaF3 parental – parental Ba/F3 cell viability inhibition, counter-screen for JAK2V617F inhibitor project, murine pro-B, CellTiter-Glo luminescence; CellTiter-Glo ATP luminescence; inhibition, % at 5.6 µM; 220,000 tested, 1.1% active;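 active means inhibition above a per-campaign cutoff, the mean inhibition of all tested compounds plus 3 SD, cut at about 27% in these data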;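 further: 0% = DMSO wells and 100% = JAK Inhibitor I control wells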
# MT stabilize HCS – microtubule stabilizers in HeLa cells, primary screen, imaging, high-content imaging; HeLa tubulin immunostaining HCS, 24 h; share of cells brighter than vehicle mean+2SD; % tubulin-high responders, % at 10 µM; 200,000 tested, 0.83% active; AID 2205, 2009;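 active means plate Z-score above 3 for both tubulin-high and condensed-nucleus cell shares, with cell loss under 80%, at 10 µM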;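 further: anti alpha tubulin signal scored within the nucleus-defined area of each cell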
# * = called active by the depositor; ? = inconclusive; · = no result shown.
SMILES,bCat nuc transl,APP transl inh,Ba/F3 V617F tox,L major viab,BaF3 parental,MT stabilize HCS
COc1ccc(/C(C)=N/Nc2ccc(C(=O)O)cc2)c(OC)c1,-2,-124,2,53*,5,3
COc1ccc(Nc2ncnc3c2cnn3Cc2ccc(C)cc2)cc1,0,-7,-2,90*,3,1
O=C(Nc1ccc(CN2CCOCC2)cc1)c1ccc(-c2cc(Cl)ccc2Cl)o1,2,-7,1,99*,6,1
N/C(=N\OC(=O)c1ccccc1Cl)c1ccccc1,1,-166,-4,0,2,2
COC(=O)C1=C(Nc2ccc(C)cc2)C=C(C)C(C(=O)OC)C1c1ccc(OC)cc1 (centres undefined),72*,13,3,37,4,31*
O=C(CNC(=O)c1ccc2c(c1)OCO2)N/N=C/c1cccc([N+](=O)[O-])c1,-2,1,-1,0,1,1
CN1/C(=C\C=Nc2ccc3ccccc3c2)C(C)(C)c2ccccc21,1,-15,48*,88*,42*,3
Brc1ccc(CSc2nnc3ccccn23)cc1,-1,-13,-2,-6,5,2
CC(NC(=O)c1ccc(OC2CCN(C(=O)c3cccnc3)CC2)cc1)C1CC1 (centres undefined),2,12,1,-12,10,3
CC1CCN(CC(=O)Nc2cccc(C(=O)Nc3cccc(C(F)(F)F)c3)c2)CC1,0,-11,2,82*,9,2
O=C(COc1ccc(C(=O)c2ccccc2)cc1)NC1CCCCC1,-4,0,-2,53*,2,1
O=c1c2c(-c3ccccc3)csc2nc2c3ccccc3c(NCCN3CCOCC3)nn12,0,-13,-2,100*,6,1
Cc1c(N=C/C=C2\N(C)c3ccccc3C2(C)C)c(=O)n(-c2ccccc2)n1C,1,-20,-5,10,-1,2
Cc1ccccc1OCc1nnc(SCC(=O)Nc2c(C)n(C)n(-c3ccccc3)c2=O)n1-c1ccccc1,-3,5,0,59*,8,2
CC(/C=N/Nc1ncc(C)c(=O)[nH]1)=C\c1ccccc1,-1,-10,3,-4,7,7
O=C(O)CCC(=O)Nc1ccc(Sc2ccc([N+](=O)[O-])cc2)cc1,4,3,-2,51*,6,4
CCCOc1ccc([N+](=O)[O-])cc1C1NC(=S)NC(c2ccccc2)=C1C(=O)OCC (centres undefined),-1,7,3,100*,7,2
S=C(NCc1ccccc1)NN1CCOCC1,0,-7,-2,-2,2,2
O=C(NCc1ccco1)/C(=C/c1ccc(C(F)(F)F)cc1)c1nc2ccccc2[nH]1,·,-94,-3,84*,4,3
CSc1cccc(NC(=S)N2CCCN(Cc3cccc(Cl)c3)C2)c1,-1,-12,-2,90*,3,3
Cc1sc(NC(=O)COc2ccccc2)c(C#N)c1-c1ccccc1,-2,-2,4,57*,5,2
O=c1nc2s/c(=C\c3ccc(-c4ccccc4[N+](=O)[O-])o3)c(=O)n2nc1-c1ccccc1,1,9,1,-10,6,3
CCOC(=O)Cc1cc(-c2ccc(O)cc2)nc2ccc3ccccc3c12,0,-11,5,15,7,4
COc1cccc2c1C(=O)c1c(O)c3c(c(O)c1C2=O)C[C@@](O)(C(C)=O)C[C@@H]3O[C@H]1C[C@H](N)[C@H](O)[C@H](C)O1,?,96*,102*,100*,101*,77
Cc1ccc(COc2ccc(C)nc2[N+](=O)[O-])cc1,-1,·,1,·,4,·
Cc1ccc(CCNC(=O)CNC(=O)c2cccs2)cc1,1,11,4,9,5,6
O=C(CN1CCCCCCC1)N/N=C/c1ccccc1F,·,8,-2,52*,0,3
O=S(=O)(c1cccc(NC(=S)Nc2ccc(Br)cc2Cl)c1)N1CCOCC1,1,-8,1,52*,4,2
Cc1ccnc(NC(=O)/C=C/c2ccccc2[N+](=O)[O-])c1,2,-142,0,3,-2,2
